Results reported in ChEMBL document CHEMBL2331102 (Bioorg Med Chem, 2013).
Converted amounts (≈) assume the structure as drawn.

Columns and labels:
[1] = Selectivity index, ratio of IC50 for rat L6 cells to IC50 for Trypanosoma cruzi Tulahuen TcVI extracellular trypomastigotes forms; format: toxicity, cell-based; settings: read-out: Ratio IC50
Method in brief: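 Ratio of the L6 myoblast cytotoxicity IC50 to the IC50 against β-galactosidase-expressing T. cruzi Tulahuen TcVI.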

[2] = system: Trypanosoma cruzi; assay: Antitrypanosomal activity against Trypanosoma cruzi Tulahuen TcVI extracellular trypomastigotes forms transfected with beta-galactosidase gene infected in rat L6 cells assessed as inhibition of parasite growth after 4 days; format: functional, organism-based; settings: L6, 96 h
Method in brief: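 L6 rat skeletal myoblasts were infected with extracellular trypomastigotes of β-galactosidase-transfected T. cruzi Tulahuen TcVI. After 48 h to establish infection, compound was added and incubation continued 4 days, exposing trypomastigote and intracellular amastigote forms.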

[3] = system: L6; assay: Cytotoxicity against rat L6 cells after 72 hrs by Alamar Blue assay; format: cell-based; settings: L6, 72 h
Method in brief: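 Counter-screen for cytotoxicity in uninfected L6 rat skeletal muscle myoblasts, with IC50 recorded in µM.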

[4] = target: CYP3A4/5 (Homo sapiens, UniProt P08684+P20815); assay: Inhibition of CYP3A4/5 in human liver microsomes assessed as reduction in testosterone-beta-hydroxylation; format: ADME, Microsome; settings: probe testosterone
Method in brief: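 CYP3A4 inhibition measured as inhibition of testosterone β-hydroxylation, reported as IC50 (µM).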

[5] = Kinetic solubility of the compound at pH 6.5 phosphate buffer by nephelometric analysis; format: physicochemical; settings: read-out: Kinetic_solubility
Method in brief: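 Kinetic solubility in phosphate buffer at pH 6.5, determined by nephelometry and reported in µg/mL.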

SMILES: O=C(Oc1ccccc1)N1CCN(C(c2cccnc2)c2ccc(Cl)cc2F)CC1 (stereo not given)
- selectivity ratio [1]: > 100
- IC50 [2]: 5 nM

SMILES: N#Cc1ccc(C(c2cccnc2)N2CCN(C(=O)NC3CC3)CC2)cc1 (stereo not given)
- selectivity ratio [1]: > 100
- IC50 [3]: > 100000 nM
- IC50 [2]: > 1000 nM

SMILES: CC(C)S(=O)(=O)N1CCN(C(c2ccc(Cl)cc2)c2cccnc2)CC1 (stereo not given)
- IC50 [4]: 810 nM
- solubility kinetic [5]: 12.5 µg/mL (≈ 31.7 µM)
- selectivity ratio [1]: > 100
- IC50 [3]: > 100000 nM
- IC50 [2]: 28 nM

SMILES: O=S(=O)(c1ccccc1)N1CCN(C(c2ccc(Cl)cc2)c2cccnc2)CC1 (stereo not given)
- IC50 [4]: 1900 nM
- solubility kinetic [5]: < 1.6 µg/mL
- selectivity ratio [1]: > 100
- IC50 [2]: 9 nM

SMILES: COc1ccccc1N1CCN(C(c2ccc(OC(C)C)cc2)c2cccnc2)CC1 (stereo not given)
- selectivity ratio [1]: > 100
- IC50 [2]: 28 nM

SMILES: O=C(c1ccccc1)N1CCN(C(c2cccnc2)c2ccc(Cl)cc2F)CC1 (stereo not given)
- selectivity ratio [1]: > 100
- IC50 [2]: 70 nM

SMILES: Cc1csc(C(=O)N2CCN(C(c3ccc(C#N)cc3)c3cccnc3)CC2)n1 (stereo not given)
- selectivity ratio [1]: > 100
- IC50 [3]: > 100000 nM
- IC50 [2]: 513 nM

SMILES: CS(=O)(=O)N1CCN(C(c2cccnc2)c2ccc(C(F)(F)F)cc2F)CC1 (stereo not given)
- IC50 [4]: 1000 nM
- solubility kinetic [5]: 25 µg/mL (≈ 59.9 µM)
- selectivity ratio [1]: > 100
- IC50 [2]: 28 nM

SMILES: O=C(Nc1ccccc1)N1CCN(C(c2cccnc2)c2ccc(Cl)cc2F)CC1 (stereo not given)
- selectivity ratio [1]: > 100
- IC50 [2]: 6 nM

SMILES: N#Cc1ccc(C(c2cccnc2)N2CCN(c3nccs3)CC2)cc1 (stereo not given)
- selectivity ratio [1]: > 100
- IC50 [3]: > 100000 nM
- IC50 [2]: 50 nM

SMILES: Fc1cc(Cl)ccc1C(c1cccnc1)N1CCN(c2ccccc2)CC1 (stereo not given)
- selectivity ratio [1]: > 100
- IC50 [2]: 18 nM

SMILES: O=C(c1ccccc1)N1CCN(C(c2ccc(Cl)cc2)c2cccnc2)CC1 (stereo not given)
- selectivity ratio [1]: > 100
- IC50 [2]: 68 nM

SMILES: CS(=O)(=O)N1CCN(C(c2ccc(C(F)(F)F)cc2)c2cncnc2)CC1 (stereo not given)
- selectivity ratio [1]: > 100
- IC50 [3]: > 100000 nM
- IC50 [2]: 769 nM

SMILES: O=S(=O)(C1CCCCC1)N1CCN(C(c2ccc(Cl)cc2)c2cccnc2)CC1 (stereo not given)
- selectivity ratio [1]: > 100
- IC50 [2]: 10 nM

SMILES: O=C(Cn1ccnc1[N+](=O)[O-])NCc1ccccc1 [BENZNIDAZOLE]
- IC50 [3]: > 100000 nM
- IC50 [2]: 1150 nM

SMILES: O=C(Nc1ccc(Cl)cc1)N1CCN(C(c2ccc(Cl)cc2)c2cncnc2)CC1 (stereo not given)
- selectivity ratio [1]: > 100
- IC50 [2]: 22 nM

SMILES: O=C(Nc1ccccc1)N1CCN(C(c2ccc(Cl)cc2)c2cccnc2)CC1 (stereo not given)
- selectivity ratio [1]: > 100
- IC50 [2]: 9 nM

SMILES: CC(C)Oc1ccc(C(c2cccnc2)N2CCN(C(=O)C(C)C)CC2)cc1 (stereo not given)
- selectivity ratio [1]: > 100
- IC50 [3]: > 100000 nM
- IC50 [2]: 35 nM

SMILES: O=C(C1CC1)N1CCN(C(c2cccnc2)c2ccc(Cl)cc2F)CC1 (stereo not given)
- IC50 [4]: 1800 nM
- solubility kinetic [5]: 50 µg/mL (≈ 134 µM)
- selectivity ratio [1]: > 100
- IC50 [3]: > 100000 nM
- IC50 [2]: 26 nM

SMILES: Cc1csc(C(=O)N2CCN(C(c3cccnc3)c3ccc(Cl)cc3F)CC2)n1 (stereo not given)
- IC50 [4]: 2800 nM
- solubility kinetic [5]: 50 µg/mL (≈ 116 µM)
- selectivity ratio [1]: > 100
- IC50 [3]: 93000 nM
- IC50 [2]: 36 nM

SMILES: CS(=O)(=O)N1CCN(C(c2cncnc2)c2ccc(C(F)(F)F)cc2F)CC1 (stereo not given)
- IC50 [4]: 5600 nM
- solubility kinetic [5]: 25 µg/mL (≈ 59.7 µM)
- selectivity ratio [1]: > 100
- IC50 [3]: > 100000 nM
- IC50 [2]: 25 nM

SMILES: O=S(=O)(c1ccc(Cl)cc1)N1CCN(C(c2ccc(Cl)cc2)c2cccnc2)CC1 (stereo not given)
- selectivity ratio [1]: > 100
- IC50 [2]: 24 nM

SMILES: O=C(Nc1ccc(Cl)cc1)N1CCN(C(c2cncnc2)c2ccc(Cl)cc2F)CC1 (stereo not given)
- IC50 [4]: 300 nM
- solubility kinetic [5]: 3.1 µg/mL (≈ 6.73 µM)
- selectivity ratio [1]: > 100
- IC50 [2]: 10 nM

SMILES: O=S(=O)(c1ccccc1)N1CCN(C(c2cccnc2)c2ccc(Cl)cc2F)CC1 (stereo not given)
- IC50 [4]: 600 nM
- solubility kinetic [5]: < 1.6 µg/mL
- selectivity ratio [1]: > 100
- IC50 [3]: 42000 nM
- IC50 [2]: 8 nM

SMILES: CC(C)(C)C(=O)N1CCN(C(c2cccnc2)c2ccc(C(F)(F)F)cc2F)CC1 (stereo not given)
- IC50 [4]: 3900 nM
- solubility kinetic [5]: 12.5 µg/mL (≈ 29.5 µM)
- selectivity ratio [1]: > 100
- IC50 [2]: 24 nM

SMILES: CC(=O)N1CCN(C(c2ccc(Cl)cc2)c2cccnc2)CC1 (stereo not given)
- IC50 [4]: 7400 nM
- solubility kinetic [5]: > 100 µg/mL
- selectivity ratio [1]: > 100
- IC50 [3]: > 100000 nM
- IC50 [2]: 240 nM

SMILES: COc1ccccc1N1CCN(C(c2cncnc2)c2ccc(Cl)cc2F)CC1 (stereo not given)
- selectivity ratio [1]: > 100
- IC50 [2]: 65 nM
